Assay results gathered from unrelated publications.
Converted amounts (≈) assume the structure as drawn.
Organism: Candida albicans

Compound | assay | test system | conditions | measurement | value
O=C(O)c1cn(C2CC2)c2cc(N3CCNCC3)c(F)cc2c1=O | microbial growth, broth dilution |  |  | MIC | 12.5 µM
C#CCCCCCCCCC=CCC(O)CC(O)CO (stereo not shown) | microbial growth, broth dilution | ATCC90028 |  | IC50 | > 8 µg/mL
Clc1ccccc1C(c1ccccc1)(c1ccccc1)n1ccnc1 | microbial growth, disc diffusion |  | 100 µg/mL | inhibition zone | 21 mm
O=C(Cc1cc(O)c(O)c(O)c1)NCCCCCCCC[P+](c1ccccc1)(c1ccccc1)c1ccccc1.[Br-] | microbial growth, broth dilution | ATCC90028 | 24 h | MIC | > 32 µg/mL
Cc1cc(N)c2ccccc2[n+]1CCCCCCCCCC[n+]1c(C)cc(N)c2ccccc21 | microbial growth, disc diffusion |  | 50 µg/disc | inhibition zone | 13 mm
CCCCCCCOc1c(OC)cc(NC(C)CCCN)c2nc(C(C)(C)C)ccc12 (stereo not shown) | microbial killing | ATCC90028 |  | MFC | 10 µg/mL (≈ 23.3 µM)
C[C@@H]1[C@H](O)[C@@H](C)/C=C/C=C/C=C/C=C/C=C/C=C/C=C/[C@H](O[C@@H]2O[C@H](C)[C@@H](O)[C@H](N)[C@@H]2O)C[C@@H]2O[C@](O)(C[C@@H](O)C[C@@H](O)[C@H](O)CC[C@@H](O)C[C@@H](O)CC(=O)O[C@H]1C)C[C@H](O)[C@H]2C(=O)O | microbial growth, disc diffusion |  | 35 µg/disc | inhibition zone | 11 mm
C[C@@H]1[C@H](O)[C@@H](C)/C=C/C=C/C=C/C=C/C=C/C=C/C=C/[C@H](O[C@@H]2O[C@H](C)[C@@H](O)[C@H](N)[C@@H]2O)C[C@@H]2O[C@](O)(C[C@@H](O)C[C@@H](O)[C@H](O)CC[C@@H](O)C[C@@H](O)CC(=O)O[C@H]1C)C[C@H](O)[C@H]2C(=O)O | microbial growth |  | 1000 µg/mL | inhibition zone | 21 mm
O=C(CCCCCCCCCC[P+](c1ccccc1)(c1ccccc1)c1ccccc1)Nc1ccc(O)c(O)c1.[Br-] | microbial growth, broth dilution | ATCC90028 | 24 h | MIC | 32 µg/mL
C[C@@H]1[C@H](O)[C@@H](C)/C=C/C=C/C=C/C=C/C=C/C=C/C=C/[C@H](O[C@@H]2O[C@H](C)[C@@H](O)[C@H](N)[C@@H]2O)C[C@@H]2O[C@](O)(C[C@@H](O)C[C@@H](O)[C@H](O)CC[C@@H](O)C[C@@H](O)CC(=O)O[C@H]1C)C[C@H](O)[C@H]2C(=O)O | microbial growth | ATCC90028 |  | IC50 | 0.32 µg/mL (≈ 0.346 µM)
C[C@@H]1[C@H](O)[C@@H](C)/C=C/C=C/C=C/C=C/C=C/C=C/C=C/[C@H](O[C@@H]2O[C@H](C)[C@@H](O)[C@H](N)[C@@H]2O)C[C@@H]2O[C@](O)(C[C@@H](O)C[C@@H](O)[C@H](O)CC[C@@H](O)C[C@@H](O)CC(=O)O[C@H]1C)C[C@H](O)[C@H]2C(=O)O | microbial killing | ATCC90028 |  | MFC | 1.25 µg/mL (≈ 1.35 µM)
C#CCCCCCCCCCCCC(O)CC(O)CO (stereo not shown) | microbial growth, broth dilution | ATCC90028 |  | IC50 | > 200 µg/mL
C[C@@H]1[C@H](O)[C@@H](C)/C=C/C=C/C=C/C=C/C=C/C=C/C=C/[C@H](O[C@@H]2O[C@H](C)[C@@H](O)[C@H](N)[C@@H]2O)C[C@@H]2O[C@](O)(C[C@@H](O)C[C@@H](O)[C@H](O)CC[C@@H](O)C[C@@H](O)CC(=O)O[C@H]1C)C[C@H](O)[C@H]2C(=O)O | microbial growth, broth dilution | ATCC90028 |  | IC50 | 0.26 µg/mL (≈ 0.281 µM)
